Experimental data from ChEMBL document CHEMBL4359827 (ACS Med Chem Lett, 2019).

Assays:
[1] = target: Tryptophan 2,3-dioxygenase (Homo sapiens, UniProt P48775); assay: Inhibition of human TDO expressed in Escherichia coli Rosetta measured after 1 hr microplate reader analysis
[2] = target: T1, Indoleamine 2,3-dioxygenase 1 (Homo sapiens, UniProt P14902); assay: Inhibition of IDO in human HeLa cells using tryptophan as substrate measured after 48 hrs in presence of INF gamma microplate reader analysis; assay type: cell-based
[3] = target: T1, Indoleamine 2,3-dioxygenase 1; assay: Inhibition of human IDO1 expressed in Escherichia coli Rosetta measured after 1 hr by microplate reader analysis
MC-38 [4] = assay: Antitumour activity against MC38 cells xenografted in humanized PD1 transgenic mouse assessed as tumour growth inhibition at 50 mg/kg, po bid for 14 days by digital caliper method relative to control; assay type: functional; conditions: MC-38, po, 336 h, read-out: TGI
Method in brief: (§1)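 MC38 tumors implanted in hPD1 transgenic mice. Compound given orally at 20 or 50 mg/kg, bid × 14. Tumor growth inhibition (TGI) was calculated against control. Body weight was monitored.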

MC-38 [5] = assay: Synergistic antitumour activity against MC38 cells xenografted in humanized PD1 transgenic mouse assessed as tumour growth inhibition at 20 to 50 mg/kg, po bid for 14 days pretreated with SHR-1210 at 5 mg/kg, ip qod for 8 days by digital caliper method relative to control
[6] = AUC in Sprague-Dawley rat at 10 mg/kg via oral gavage measured upto 24 hrs; assay type: ADME, organism-based; design: time < 24 hr, dose 10 mg/kg, route oral; conditions: in vivo
[7] = Cmax in Sprague-Dawley rat at 10 mg/kg via oral gavage measured upto 24 hrs; assay type: ADME, organism-based; design: dose 10 mg/kg, route oral; conditions: in vivo
[8] = Half-life in human liver microsomes; assay type: ADME, Microsome
[9] = Half-life in C57BL/6 mouse at 10 mg/kg via oral gavage measured upto 24 hrs; assay type: ADME, organism-based; conditions: in vivo
[10] = Oral bioavailability in C57BL/6 mouse at 10 mg/kg measured upto 24 hrs; assay type: ADME, organism-based; conditions: in vivo
[11] = Protein binding in dog plasma measured after 2 to 6 hrs by rapid equilibrium dialysis; assay type: ADME, cell-free, Canis lupus familiaris; conditions: read-out: PPB (converted)
[12] = AUC in Beagle dog at 2 mg/kg via oral gavage measured upto 24 hrs; assay type: ADME, organism-based, Canis lupus familiaris; design: time < 24 hr, dose 2 mg/kg, route oral; conditions: in vivo
Mus musculus = assay: Reduction in plasma kynurenine levels in C57BL/6 mouse at 100 mg/kg, s.d ig measured after 2 hrs relative to control; assay type: ADME, organism-based; design: scale not given: the % may be the effect or the level left; conditions: in vivo, po
[13] = Half-life in Beagle dog at 2 mg/kg via oral gavage measured upto 24 hrs; assay type: ADME, organism-based, Canis lupus familiaris; conditions: in vivo
[14] = Protein binding in mouse plasma measured after 2 to 6 hrs by rapid equilibrium dialysis; assay type: ADME, cell-free; conditions: read-out: PPB (converted)
[15] = Oral bioavailability in Sprague-Dawley rat at 10 mg/kg measured upto 24 hrs; assay type: ADME, organism-based; conditions: in vivo
MC-38 [16] = assay: Antitumour activity against MC38 cells xenografted in humanized PD1 transgenic mouse assessed as tumour growth inhibition at 20 mg/kg, po bid for 14 days by digital caliper method relative to control; assay type: functional; conditions: MC-38, po, 336 h, read-out: TGI; method in brief: as §1
[17] = Half-life in Sprague-Dawley rat at 10 mg/kg via oral gavage measured upto 24 hrs; assay type: ADME, organism-based; conditions: in vivo
[18] = Cmax in C57BL/6 mouse at 10 mg/kg via oral gavage measured upto 24 hrs; assay type: ADME, organism-based; design: dose 10 mg/kg, route oral; conditions: in vivo
[19] = Protein binding in human plasma measured after 4 hrs by rapid equilibrium dialysis; assay type: ADME, cell-free; conditions: read-out: PPB (converted)
[20] = Cmax in Beagle dog at 2 mg/kg via oral gavage measured upto 24 hrs; assay type: ADME, organism-based, Canis lupus familiaris; design: dose 2 mg/kg, route oral; conditions: in vivo
[21] = Half-life in rat liver microsomes; assay type: ADME, Microsome
[22] = AUC in C57BL/6 mouse at 10 mg/kg via oral gavage measured upto 24 hrs; assay type: ADME, organism-based; design: time < 24 hr, dose 10 mg/kg, route oral; conditions: in vivo
[23] = Oral bioavailability in Beagle dog at 2 mg/kg measured upto 24 hrs; assay type: ADME, organism-based, Canis lupus familiaris; conditions: in vivo

Tryptophan 2,3-dioxygenase, sequence (P48775 whole entry): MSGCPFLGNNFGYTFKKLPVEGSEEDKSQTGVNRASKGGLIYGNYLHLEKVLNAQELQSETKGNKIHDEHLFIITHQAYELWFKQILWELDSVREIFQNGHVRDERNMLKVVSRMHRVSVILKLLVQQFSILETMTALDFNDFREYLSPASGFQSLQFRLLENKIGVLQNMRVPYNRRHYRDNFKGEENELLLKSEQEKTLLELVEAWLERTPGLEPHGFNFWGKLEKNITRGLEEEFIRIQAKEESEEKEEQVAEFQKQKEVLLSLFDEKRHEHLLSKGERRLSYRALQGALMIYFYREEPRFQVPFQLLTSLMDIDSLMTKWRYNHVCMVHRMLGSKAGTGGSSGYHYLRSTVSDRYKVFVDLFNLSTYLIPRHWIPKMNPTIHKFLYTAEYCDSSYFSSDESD
T1 sequence (P14902 whole entry): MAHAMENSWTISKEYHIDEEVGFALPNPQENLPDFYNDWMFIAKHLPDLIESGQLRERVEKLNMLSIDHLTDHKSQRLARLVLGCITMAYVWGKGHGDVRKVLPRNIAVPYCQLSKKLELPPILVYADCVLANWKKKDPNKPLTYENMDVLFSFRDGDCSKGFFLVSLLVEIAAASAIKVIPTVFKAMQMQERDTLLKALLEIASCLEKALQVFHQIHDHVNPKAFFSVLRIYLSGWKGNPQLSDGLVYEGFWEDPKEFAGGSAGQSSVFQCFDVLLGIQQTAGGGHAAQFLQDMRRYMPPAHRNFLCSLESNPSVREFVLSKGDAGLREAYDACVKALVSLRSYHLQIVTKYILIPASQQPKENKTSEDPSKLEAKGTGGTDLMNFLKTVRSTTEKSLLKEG

Cn1cc(-c2cccc(N3CCC(C4c5c(F)cccc5-c5cncn54)CC3)c2)cn1 (stereo not drawn)
IC50 [1]: 639 nM

Fc1cccc2c1C(C1CCN(c3nc4ccccc4s3)CC1)n1cncc1-2 (stereo not drawn)
IC50 [1]: 195 nM
IC50 [2]: 440 nM
IC50 [3]: 19 nM

Fc1cccc2c1C(Cc1ccccc1)n1cncc1-2 (stereo not drawn)
IC50 [1]: 793 nM
IC50 [3]: 2730 nM

Fc1cccc2c1C(C1CCCCC1)n1cncc1-2 (stereo not drawn)
IC50 [1]: 85 nM
IC50 [2]: 568 nM
IC50 [3]: 108 nM

O=C(c1ccccc1)N1CCC(C2c3c(F)cccc3-c3cncn32)CC1 (stereo not drawn)
IC50 [1]: 1270 nM
IC50 [3]: 3560 nM

Fc1cccc2c1C(C1CCNCC1)n1cncc1-2 (stereo not drawn)
IC50 [1]: > 10000 nM
IC50 [3]: > 10000 nM

Fc1cccc2c1C(C1CCN(c3ccc(-c4cccnc4)cc3)CC1)n1cncc1-2 (stereo not drawn)
IC50 [1]: 183 nM
IC50 [2]: 240 nM
IC50 [3]: 70 nM

Cc1cc(-c2cnn(C)c2)ccc1N1CCC(C2c3c(F)cccc3-c3cncn32)CC1 (stereo not drawn)
IC50 [1]: 226 nM
IC50 [2]: 691 nM
IC50 [3]: 20 nM

Fc1cccc2c1C(C1CCOCC1)n1cncc1-2 (stereo not drawn)
IC50 [1]: 189 nM
IC50 [2]: 5340 nM
IC50 [3]: 969 nM

Cn1ccc2ccc(N3CCC(C4c5c(F)cccc5-c5cncn54)CC3)cc21 (stereo not drawn)
IC50 [1]: 376 nM
IC50 [2]: 203 nM
IC50 [3]: 27 nM

Fc1cccc2c1C(C1CCN(c3ccc(N4CCOCC4)cc3)CC1)n1cncc1-2 (stereo not drawn)
IC50 [1]: 1030 nM
IC50 [2]: 1710 nM
IC50 [3]: 358 nM

Cc1cc(N2CCC(C3c4c(F)cccc4-c4cncn43)CC2)ccc1-c1cnn(C)c1 (stereo not drawn)
IC50 [1]: 114 nM
IC50 [2]: 121 nM
IC50 [3]: 14 nM

Cn1cc(-c2ccc(N3CCC([C@H]4c5c(F)cccc5-c5cncn54)CC3)cc2)cn1
inhibition in vivo at 50 mg/kg (MC-38 [4]): 78%
TGI (MC-38 [5]): >90%
AUC at 24 h [6]: 6130 ng·h/mL
Cmax [7]: 1850 ng/mL
half-life [8]: 147 min
half-life [9]: 273 min
bioavailability [10]: 59.6%
fraction unbound [11]: 0.008
AUC at 24 h [12]: 1340 ng·h/mL
Activity (Mus musculus): 57%
half-life [13]: 389 min
fraction unbound [14]: 0.004
bioavailability [15]: 60.3%
inhibition in vivo at 20 mg/kg (MC-38 [16]): 39%
half-life [17]: 73.2 min
Cmax [18]: 3600 ng/mL
fraction unbound at 4 h [19]: 0.003
Cmax [20]: 166 ng/mL
half-life [21]: 142 min
AUC at 24 h [22]: 29100 ng·h/mL
bioavailability [23]: 27.3%

Fc1cccc2c1C(C1CCN(c3ccccc3)CC1)n1cncc1-2 (stereo not drawn)
IC50 [2]: 544 nM

Fc1cccc2c1C(C1CCN(c3nccs3)CC1)n1cncc1-2 (stereo not drawn)
IC50 [1]: 586 nM
IC50 [2]: 571 nM
IC50 [3]: 297 nM

Fc1cccc2c1C(C1CCN(c3ccc(-c4ccncc4)cc3)CC1)n1cncc1-2 (stereo not drawn)
IC50 [1]: 353 nM
IC50 [2]: 280 nM
IC50 [3]: 33 nM

O[C@H](C[C@H]1c2c(F)cccc2-c2cncn21)[C@H]1CC[C@H](O)CC1 [NAVOXIMOD]
IC50 [1]: 247 nM

Fc1cccc2c1C(C1CCCC1)n1cncc1-2 (stereo not drawn)
IC50 [1]: 95 nM
IC50 [2]: 1240 nM
IC50 [3]: 764 nM

Fc1cccc2c1C(c1ccccc1)n1cncc1-2 (stereo not drawn)
IC50 [1]: 374 nM
IC50 [3]: 2740 nM

Cn1cc(-c2cnc(N3CCC(C4c5c(F)cccc5-c5cncn54)CC3)nc2)cn1 (stereo not drawn)
IC50 [1]: 579 nM
IC50 [2]: 324 nM
IC50 [3]: 113 nM
